# Results from ChEMBL document CHEMBL1149298, “Stereochemical studies of the monocyclic agouti-related protein (103-122) Arg-Phe-Phe residues: conversion of a melanocortin-4 receptor antagonist into an agonist and results in the discovery of a potent and selective melanocortin-1 agonist” (J Med Chem, 2004).
# Key:
# [1] = biological target: Melanocortin receptor 3 (Mus musculus) (UniProt P33033); test: Agonist activity at mouse MC3R expressed in HEK293 cells by beta-galactosidase assay at 100 uM relative to forskolin; assay type: functional, cell-based; settings: filed as agonist
# Sequence of Melanocortin receptor 3 (Mus musculus) (P33033 whole entry): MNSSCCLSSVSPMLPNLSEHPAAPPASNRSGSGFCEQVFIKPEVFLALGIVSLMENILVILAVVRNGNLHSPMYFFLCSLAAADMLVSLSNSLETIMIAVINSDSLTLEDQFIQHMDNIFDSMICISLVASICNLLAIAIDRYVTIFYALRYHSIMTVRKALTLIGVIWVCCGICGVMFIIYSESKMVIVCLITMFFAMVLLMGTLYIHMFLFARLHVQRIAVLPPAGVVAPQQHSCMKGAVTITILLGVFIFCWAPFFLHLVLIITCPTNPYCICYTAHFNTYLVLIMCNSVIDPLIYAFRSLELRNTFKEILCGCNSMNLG
# Melanocortin receptor 4 [2] = biological target: T1, Melanocortin receptor 4 (Mus musculus, UniProt P56450); test: Agonist activity at mouse MC4R expressed in HEK293 cells by beta-galactosidase assay; assay type: functional, cell-based
# T1 sequence (P56450 whole entry): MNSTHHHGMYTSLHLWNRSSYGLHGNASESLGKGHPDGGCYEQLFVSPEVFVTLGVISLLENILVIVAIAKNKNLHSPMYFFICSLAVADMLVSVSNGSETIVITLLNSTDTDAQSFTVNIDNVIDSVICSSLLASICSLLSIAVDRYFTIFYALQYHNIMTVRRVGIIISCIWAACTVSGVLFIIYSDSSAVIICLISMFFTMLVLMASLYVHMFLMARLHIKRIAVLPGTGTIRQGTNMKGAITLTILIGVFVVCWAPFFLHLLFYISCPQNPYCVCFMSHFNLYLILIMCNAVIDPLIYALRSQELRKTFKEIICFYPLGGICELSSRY
# [3] = biological target: Melanocyte-stimulating hormone receptor (Mus musculus, UniProt Q01727); test: Agonist activity at mouse MC1R expressed in HEK293 cells by beta-galactosidase assay; assay type: functional, cell-based
# Sequence of Melanocyte-stimulating hormone receptor (Q01727 whole entry): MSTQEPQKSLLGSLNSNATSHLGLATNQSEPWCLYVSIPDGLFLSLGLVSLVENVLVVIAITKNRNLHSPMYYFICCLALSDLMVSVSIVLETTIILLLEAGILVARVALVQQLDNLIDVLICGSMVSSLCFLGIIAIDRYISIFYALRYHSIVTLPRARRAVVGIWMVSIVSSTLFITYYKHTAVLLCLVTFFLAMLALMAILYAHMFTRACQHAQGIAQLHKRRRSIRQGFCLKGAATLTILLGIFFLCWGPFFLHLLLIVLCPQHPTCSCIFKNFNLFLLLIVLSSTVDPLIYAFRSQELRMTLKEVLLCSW
# Melanocortin receptor 5 = Melanocortin receptor 5 (Mus musculus, UniProt P41149); test: Agonist activity at mouse MC5R expressed in HEK293 cells by beta-galactosidase assay; assay type: functional, cell-based
# Sequence of Melanocortin receptor 5 (P41149 whole entry): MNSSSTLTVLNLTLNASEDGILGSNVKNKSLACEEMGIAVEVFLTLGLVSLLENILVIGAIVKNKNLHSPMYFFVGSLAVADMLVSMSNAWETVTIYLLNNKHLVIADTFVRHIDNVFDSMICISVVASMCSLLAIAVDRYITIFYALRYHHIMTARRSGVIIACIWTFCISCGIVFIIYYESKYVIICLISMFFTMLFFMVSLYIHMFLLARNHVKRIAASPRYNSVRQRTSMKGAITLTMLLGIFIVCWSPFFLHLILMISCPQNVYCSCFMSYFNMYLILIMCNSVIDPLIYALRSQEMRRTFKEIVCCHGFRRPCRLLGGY
# Melanocortin receptor 3 [4] = biological target: T2, Melanocortin receptor 3 (Mus musculus, UniProt P33033); test: Agonist activity at mouse MC3R expressed in HEK293 cells by beta-galactosidase assay; assay type: functional, cell-based
# T2 sequence (P33033 whole entry): as the sequence (P33033 whole entry) above
# Melanocortin receptor 4 [5] = biological target: T1, Melanocortin receptor 4; test: Displacement of MT2 from mouse MC4R expressed in HEK293 cells; assay type: cell-based
# Method in brief: (§1)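 Antagonism was measured in the same CRE/β-galactosidase assay in HEK-293 cells stably expressing the mouse receptor, as the dose-dependent competitive shift of MTII agonist response. pA2 was obtained by Schild analysis and converted to Ki. Values are means of duplicate wells from at least three independent experiments, ± SEM.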
# Melanocortin receptor 3 [6] = biological target: T2, Melanocortin receptor 3; test: Displacement of MT2 from mouse MC3R expressed in HEK293 cells; assay type: cell-based; method in brief: as §1
# Mus musculus [7] = species on record: Mus musculus; test: Selectivity for mouse MC1R over mouse MC5R
# Mus musculus [8] = species on record: Mus musculus; test: Selectivity for mouse MC1R over mouse MC3R
# Mus musculus [9] = species on record: Mus musculus; test: Selectivity for mouse MC1R over mouse MC4R
# [10] = biological target: Melanocortin receptor 4 (Mus musculus) (UniProt P56450); test: Agonist activity at mouse MC4R expressed in HEK293 cells by beta-galactosidase assay at 100 uM relative to forskolin; assay type: functional, cell-based; settings: filed as agonist
# Sequence of Melanocortin receptor 4 (Mus musculus) (P56450 whole entry): as the sequence (P56450 whole entry) above
Structure (SMILES),Activity [1],EC50 (Melanocortin receptor 4 [2]),EC50 [3],EC50 (Melanocortin receptor 5),EC50 (Melanocortin receptor 3 [4]),pA2 (Melanocortin receptor 4 [5]),pA2 (Melanocortin receptor 3 [6]),Selectivity ratio (Mus musculus [7]),Selectivity ratio (Mus musculus [8]),Selectivity ratio (Mus musculus [9]),Activity [10]
CC(C)C[C@H](NC(=O)[C@H](CCCCN)NC(=O)[C@H](CCCNC(=N)N)NC(=O)[C@H](C)NC(=O)[C@H](Cc1ccc(O)cc1)NC(=O)[C@@H]1CSSC[C@H](NC(=O)[C@H](Cc2ccc(O)cc2)NC(=O)[C@H](C)NC(=O)[C@@H](NC(=O)[C@H](C)NC(=O)[C@H](C)NC(=O)[C@@H]2CCCN2C(=O)[C@@H](N)CC(=O)O)[C@@H](C)O)C(=O)N[C@H](CCCNC(=N)N)C(=O)N[C@@H](Cc2ccccc2)C(=O)N[C@@H](Cc2ccccc2)C(=O)N[C@@H](CC(N)=O)C(=O)N[C@@H](C)C(=O)N[C@@H](Cc2ccccc2)C(=O)N1)C(=O)O,70%,37.7 µM (agonist),6.33 µM (agonist),18.3 µM (agonist),,,,,,,
CC(C)C[C@H](NC(=O)[C@H](CCCCN)NC(=O)[C@H](CCCNC(=N)N)NC(=O)[C@H](C)NC(=O)[C@H](Cc1ccc(O)cc1)NC(=O)[C@@H]1CSSC[C@H](NC(=O)[C@H](Cc2ccc(O)cc2)NC(=O)[C@H](C)NC(=O)[C@@H](NC(=O)[C@H](C)NC(=O)[C@H](C)NC(=O)[C@@H]2CCCN2C(=O)[C@@H](N)CC(=O)O)[C@@H](C)O)C(=O)N[C@H](CCCNC(=N)N)C(=O)N[C@H](Cc2ccccc2)C(=O)N[C@H](Cc2ccccc2)C(=O)N[C@@H](CC(N)=O)C(=O)N[C@@H](C)C(=O)N[C@@H](Cc2ccccc2)C(=O)N1)C(=O)O,,21.5 µM (agonist),3.75 µM (agonist),13.2 µM (agonist),22.6 µM (agonist),,,,,,
CC(C)C[C@H](NC(=O)[C@H](CCCCN)NC(=O)[C@H](CCCNC(=N)N)NC(=O)[C@H](C)NC(=O)[C@H](Cc1ccc(O)cc1)NC(=O)[C@@H]1CSSC[C@H](NC(=O)[C@H](Cc2ccc(O)cc2)NC(=O)[C@H](C)NC(=O)[C@@H](NC(=O)[C@H](C)NC(=O)[C@H](C)NC(=O)[C@@H]2CCCN2C(=O)[C@@H](N)CC(=O)O)[C@@H](C)O)C(=O)N[C@H](CCCNC(=N)N)C(=O)N[C@@H](Cc2ccccc2)C(=O)N[C@H](Cc2ccccc2)C(=O)N[C@@H](CC(N)=O)C(=O)N[C@@H](C)C(=O)N[C@@H](Cc2ccccc2)C(=O)N1)C(=O)O,70%,8.33 µM (agonist),5.27 µM (agonist),19.8 µM (agonist),,,,,,,
CC(C)C[C@H](NC(=O)[C@H](CCCCN)NC(=O)[C@H](CCCNC(=N)N)NC(=O)[C@H](C)NC(=O)[C@H](Cc1ccc(O)cc1)NC(=O)[C@@H]1CSSC[C@H](NC(=O)[C@H](Cc2ccc(O)cc2)NC(=O)[C@H](C)NC(=O)[C@@H](NC(=O)[C@H](C)NC(=O)[C@H](C)NC(=O)[C@@H]2CCCN2C(=O)[C@@H](N)CC(=O)O)[C@@H](C)O)C(=O)N[C@@H](CCCNC(=N)N)C(=O)N[C@@H](Cc2ccccc2)C(=O)N[C@H](Cc2ccccc2)C(=O)N[C@@H](CC(N)=O)C(=O)N[C@@H](C)C(=O)N[C@@H](Cc2ccccc2)C(=O)N1)C(=O)O (stereo in doubt; 4),,3.7 µM (agonist),0.12 µM (agonist),2.22 µM (agonist),13.7 µM (agonist),,,,,,
CC(C)C[C@H](NC(=O)[C@H](CCCCN)NC(=O)[C@H](CCCNC(=N)N)NC(=O)[C@H](C)NC(=O)[C@H](Cc1ccc(O)cc1)NC(=O)[C@@H]1CSSC[C@H](NC(=O)[C@H](Cc2ccc(O)cc2)NC(=O)[C@H](C)NC(=O)[C@@H](NC(=O)[C@H](C)NC(=O)[C@H](C)NC(=O)[C@@H]2CCCN2C(=O)[C@@H](N)CC(=O)O)[C@@H](C)O)C(=O)N[C@@H](CCCNC(=N)N)C(=O)N[C@@H](Cc2ccccc2)C(=O)N[C@H](Cc2ccccc2)C(=O)N[C@@H](CC(N)=O)C(=O)N[C@@H](C)C(=O)N[C@@H](Cc2ccccc2)C(=O)N1)C(=O)O (stereo in doubt; 1),,,0.96 µM (agonist),> 100 µM (agonist),,6.92,6.15,,,,
CC(C)C[C@H](NC(=O)[C@H](CCCCN)NC(=O)[C@H](CCCNC(=N)N)NC(=O)[C@H](C)NC(=O)[C@H](Cc1ccc(O)cc1)NC(=O)[C@@H]1CSSC[C@H](NC(=O)[C@H](Cc2ccc(O)cc2)NC(=O)[C@H](C)NC(=O)[C@@H](NC(=O)[C@H](C)NC(=O)[C@H](C)NC(=O)[C@@H]2CCCN2C(=O)[C@@H](N)CC(=O)O)[C@@H](C)O)C(=O)N[C@@H](CCCNC(=N)N)C(=O)N[C@H](Cc2ccccc2)C(=O)N[C@H](Cc2ccccc2)C(=O)N[C@@H](CC(N)=O)C(=O)N[C@@H](C)C(=O)N[C@@H](Cc2ccccc2)C(=O)N1)C(=O)O,,6.24 µM (agonist),0.064 µM (agonist),11.4 µM (agonist),63.3 µM (agonist),,,180,990,98,

# The next lines start with the values.
Activity [1],EC50 (Melanocortin receptor 4 [2]),EC50 [3],EC50 (Melanocortin receptor 5),EC50 (Melanocortin receptor 3 [4]),pA2 (Melanocortin receptor 4 [5]),pA2 (Melanocortin receptor 3 [6]),Selectivity ratio (Mus musculus [7]),Selectivity ratio (Mus musculus [8]),Selectivity ratio (Mus musculus [9]),Activity [10],Structure (SMILES)
,8.3 µM (agonist),1.75 µM (agonist),4.6 µM (agonist),5.51 µM (agonist),,,,,,,CC(C)C[C@H](NC(=O)[C@H](CCCCN)NC(=O)[C@H](CCCNC(=N)N)NC(=O)[C@H](C)NC(=O)[C@H](Cc1ccc(O)cc1)NC(=O)[C@@H]1CSSC[C@H](NC(=O)[C@H](Cc2ccc(O)cc2)NC(=O)[C@H](C)NC(=O)[C@@H](NC(=O)[C@H](C)NC(=O)[C@H](C)NC(=O)[C@@H]2CCCN2C(=O)[C@@H](N)CC(=O)O)[C@@H](C)O)C(=O)N[C@H](CCCNC(=N)N)C(=O)N[C@H](Cc2ccccc2)C(=O)N[C@@H](Cc2ccccc2)C(=O)N[C@@H](CC(N)=O)C(=O)N[C@@H](C)C(=O)N[C@@H](Cc2ccccc2)C(=O)N1)C(=O)O
50%,,0.093 µM (agonist),1.41 µM (agonist),,6.56,6.14,,,,75%,CC(C)C[C@H](NC(=O)[C@H](CCCCN)NC(=O)[C@H](CCCNC(=N)N)NC(=O)[C@H](C)NC(=O)[C@H](Cc1ccc(O)cc1)NC(=O)[C@@H]1CSSC[C@H](NC(=O)[C@H](Cc2ccc(O)cc2)NC(=O)[C@H](C)NC(=O)[C@@H](NC(=O)[C@H](C)NC(=O)[C@H](C)NC(=O)[C@@H]2CCCN2C(=O)[C@@H](N)CC(=O)O)[C@@H](C)O)C(=O)N[C@@H](CCCNC(=N)N)C(=O)N[C@H](Cc2ccccc2)C(=O)N[C@@H](Cc2ccccc2)C(=O)N[C@@H](CC(N)=O)C(=O)N[C@@H](C)C(=O)N[C@@H](Cc2ccccc2)C(=O)N1)C(=O)O
